Test results published in ChEMBL document CHEMBL4330127, “Discovery of Novel Pyruvate Dehydrogenase Kinase 4 Inhibitors for Potential Oral Treatment of Metabolic Diseases” (J Med Chem, 2019).
pIC50: −log10 of the molar value. The source made the active and inactive calls. The rule behind the calls is not given here.

Key:
[1] = target: T1, [Pyruvate dehydrogenase (acetyl-transferring)] kinase isozyme 4, mitochondrial (Homo sapiens, UniProt Q16654); test: Inhibition of PDK4 in HEK293T cells assessed as reduction in PDHE1alpha phosphorylation at Ser-232 residue by measuring phosphorylated PDHE1alpha level at 10 uM after 24 hrs by Western blot analysis; type: cell-based
T1 sequence (Q16654 whole entry, looked up): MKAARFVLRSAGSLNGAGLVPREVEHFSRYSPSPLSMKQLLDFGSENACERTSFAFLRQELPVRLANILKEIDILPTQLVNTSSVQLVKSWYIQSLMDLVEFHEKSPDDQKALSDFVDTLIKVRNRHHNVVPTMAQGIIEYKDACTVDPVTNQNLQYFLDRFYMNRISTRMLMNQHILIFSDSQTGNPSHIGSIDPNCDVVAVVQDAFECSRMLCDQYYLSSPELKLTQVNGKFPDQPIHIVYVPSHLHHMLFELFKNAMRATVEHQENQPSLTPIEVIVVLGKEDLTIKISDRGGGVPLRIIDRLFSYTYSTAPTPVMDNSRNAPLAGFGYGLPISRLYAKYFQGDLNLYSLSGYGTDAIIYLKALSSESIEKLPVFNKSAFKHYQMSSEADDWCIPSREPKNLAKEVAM
Procedure, shortened: (§1)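 HEK293T cells grown in high-glucose DMEM with 10% FBS at 37 °C, 5% CO2. Medium renewed after 24 h, then cells exposed to compound for 24 h and lysed. 20 μg protein per lane Western blotted with antibodies to phospho-PDHE1α Ser232, Ser293 and Ser300 and to total PDHE1α. Band intensity quantified relative to control; triplicate.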

[2] = target: T1, [Pyruvate dehydrogenase (acetyl-transferring)] kinase isozyme 4, mitochondrial; test: Inhibition of PDK4 in HEK293T cells assessed as reduction in PDHE1alpha phosphorylation at Ser-293 residue by measuring phosphorylated PDHE1alpha level at 10 uM after 24 hrs by Western blot analysis; type: cell-based; procedure, shortened: as §1
[3] = Half life in human liver microsomes at 1 uM preincubated for 5 mins followed by NADPH/UDPGA addition by LC-MS/MS analysis; type: ADME, Microsome
Procedure, shortened: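 Pooled human liver microsomes (1.0 mg/mL) were preincubated with substrate (1 μM) at 37 °C for 5 min. NADPH and UDPGA were added and samples taken at 10, 20, 40 and 60 min. Reactions were quenched with acetonitrile, centrifuged, and the supernatant quantified by LC-MS/MS. Buspirone served as positive control.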

[4] = Drug metabolism in human liver microsomes assessed as hydroxyl metabolite formation at 100 uM preincubated for 5 mins followed by NADPH/UDPGA addition and measured up to 2 hrs by LC-MS/MS analysis; type: ADME, Microsome
Procedure, shortened: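 Pooled human liver microsomes (1.0 mg/mL) were mixed with alamethicin (25 μg/mg protein) and kept on ice for 15 min. Substrate (100 μM) was added and the mix preincubated 5 min at 37 °C. NADPH (1.3 mM) and UDPGA (5 mM) were then added and incubation ran 2 h with agitation. The reaction was stopped with ice-cold acetonitrile, centrifuged, and the supernatant analysed by LC-MS/MS (ESI positive, transition 358.2 → 84.1).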

[5] = target: UDP-glucuronosyltransferase 1A1 (Homo sapiens, UniProt P22309); test: Inhibition of UGT1A1 in human liver microsomes assessed as reduction in SN-38 glucuronidation by tandem mass spectrometry analysis; type: ADME
Chain of UDP-glucuronosyltransferase 1A1 (P22309 whole entry): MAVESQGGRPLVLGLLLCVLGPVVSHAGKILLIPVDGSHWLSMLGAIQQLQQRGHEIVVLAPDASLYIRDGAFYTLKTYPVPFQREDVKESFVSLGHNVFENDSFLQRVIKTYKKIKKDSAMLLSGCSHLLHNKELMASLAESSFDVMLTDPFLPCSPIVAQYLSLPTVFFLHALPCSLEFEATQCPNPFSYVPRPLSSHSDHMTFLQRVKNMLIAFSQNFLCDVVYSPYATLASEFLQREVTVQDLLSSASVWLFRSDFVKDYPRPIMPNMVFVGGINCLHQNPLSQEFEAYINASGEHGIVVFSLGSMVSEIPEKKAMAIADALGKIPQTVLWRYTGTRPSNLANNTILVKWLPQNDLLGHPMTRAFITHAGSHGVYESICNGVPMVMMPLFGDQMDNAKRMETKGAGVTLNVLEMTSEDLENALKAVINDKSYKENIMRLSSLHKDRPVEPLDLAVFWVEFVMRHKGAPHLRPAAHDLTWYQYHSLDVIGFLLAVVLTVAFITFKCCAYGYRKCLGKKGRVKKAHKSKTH
Procedure, shortened: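 Pooled human liver microsomes; test compound at final 0–50 μM in a cocktail incubation with probe substrates: midazolam 1′-hydroxylation (CYP3A), SN-38 glucuronidation (UGT1A1), trifluoperazine N-glucuronidation (UGT1A4), mycophenolic acid glucuronidation (UGT1A9), naloxone 3-glucuronidation (UGT2B7). Metabolites measured by tandem MS; IC50 determined; duplicate.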

[6] = system: NIH3T3; test: Cytotoxicity against mouse NIH/3T3 cells; type: cell-based
[7] = system: CHO-K1; test: Cytotoxicity against CHOK1 cells; type: cell-based; conditions: Cricetulus griseus
[8] = AUCt in rat at 5 mg/kg, iv; type: ADME, organism-based; conditions: in vivo
Procedure, shortened: (§2)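 Male rats given a single dose, 5 mg/kg intravenously or 10 mg/kg orally. Plasma PK parameters were reported as mean ± SD: AUCt, AUC∞, Cmax, Tmax, T1/2, CL, Vss and oral bioavailability F.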

[9] = Clearance in rat at 5 mg/kg, iv; type: ADME, organism-based; conditions: in vivo; procedure, shortened: as §2
[10] = Half life in rat at 10 mg/kg, po; type: ADME, organism-based; conditions: in vivo; procedure, shortened: as §2
[11] = target: RAC-alpha serine/threonine-protein kinase (Mus musculus) (UniProt P31750); test: Increase in AKT phosphorylation at Ser-473 residue in mouse AML-12 cells at 10 uM after 24 hrs by Western blot analysis; type: cell-based
Chain of RAC-alpha serine/threonine-protein kinase (Mus musculus) (P31750 whole entry): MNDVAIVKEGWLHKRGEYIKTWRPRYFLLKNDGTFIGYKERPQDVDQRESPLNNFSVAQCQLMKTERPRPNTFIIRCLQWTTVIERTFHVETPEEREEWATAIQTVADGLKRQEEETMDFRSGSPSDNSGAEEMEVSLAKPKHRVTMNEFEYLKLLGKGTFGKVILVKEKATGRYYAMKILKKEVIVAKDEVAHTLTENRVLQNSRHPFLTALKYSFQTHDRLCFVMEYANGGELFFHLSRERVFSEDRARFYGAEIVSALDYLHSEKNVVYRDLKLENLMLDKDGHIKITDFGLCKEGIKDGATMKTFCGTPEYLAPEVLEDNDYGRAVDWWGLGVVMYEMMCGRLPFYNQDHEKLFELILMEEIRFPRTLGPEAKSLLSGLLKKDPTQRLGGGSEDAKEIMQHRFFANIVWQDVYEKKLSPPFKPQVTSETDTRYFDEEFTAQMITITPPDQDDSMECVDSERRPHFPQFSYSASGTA
Procedure, shortened: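 AML12 hepatocytes challenged with palmitate, then exposed to 10 μM compound or vehicle (5 mM DCA as reference) for 24 h; p-Akt read by Western blot of cell lysates.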

[12] = system: HCT-116; test: Induction of apoptosis in human HCT116 cells assessed as increase in Bax expression at 10 to 50 uM after 24 hrs by Western blot analysis; type: functional, cell-based
Procedure, shortened: (§3)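 HCT116 and RKO cells given a range of compound doses for 24 h; lysates probed by Western blot for apoptosis-related proteins (p53, BAX, BCLxL).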

[13] = system: RKO; test: Induction of apoptosis in human RKO cells assessed as decrease in Bcl-XL expression at 10 to 50 uM after 24 hrs by Western blot analysis; type: functional, cell-based; procedure, shortened: as §3
[14] = system: RKO; test: Inhibition of colony formation in human RKO cells at 10 to 50 […] after 7 days by crystal violet staining based assay; type: functional, cell-based
Procedure, shortened: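 HCT116 and RKO cells seeded in 6-well plates and treated with compound for 7 days. Cells then fixed and stained with crystal violet to score colony formation.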

[15] = system: HCT-116; test: Induction of apoptosis in human HCT116 cells assessed as early apoptotic cells at 10 uM after 24 hrs by Annexin V/propidium iodide staining based flow cytometry (reference value: 4.36%); type: functional
[16] = system: HCT-116; test: Induction of apoptosis in human HCT116 cells assessed as necrotic cells at 10 uM after 24 hrs by Annexin V/propidium iodide staining based flow cytometry (reference value: 2.92%); type: functional
[17] = system: HCT-116; test: Cell cycle arrest in human HCT116 cells assessed as accumulation at S phase at 10 uM after 24 hrs propidium iodide staining based flow cytometry (reference value: 18%); type: functional
Procedure, shortened: (§4)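 HCT116 and RKO cells were treated with compound alone or with oxaliplatin for 24 h before harvest. Cells were stained with propidium iodide, and DNA content was analysed by flow cytometry. Cell-cycle phase populations, including sub-G1, are given as percentages.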

[18] = system: HCT-116; test: Cell cycle arrest in human HCT116 cells assessed as accumulation at G2/M phase at 10 uM after 24 hrs propidium iodide staining based flow cytometry (reference value: 22.2%); type: functional; procedure, shortened: as §4
[19] = system: HCT-116; test: Cell cycle arrest in human HCT116 cells assessed as accumulation at G1/G0 phase at 50 uM after 24 hrs propidium iodide staining based flow cytometry (reference value: 42%); type: functional; procedure, shortened: as §4
[20] = system: HCT-116; test: Cell cycle arrest in human HCT116 cells assessed as accumulation at S phase at 50 uM after 24 hrs propidium iodide staining based flow cytometry (reference value: 18%); type: functional; procedure, shortened: as §4
[21] = system: HCT-116; test: Cell cycle arrest in human HCT116 cells assessed as accumulation at S phase at 25 uM after 24 hrs in presence of oxaliplatin propidium iodide staining based flow cytometry (reference value: 5.4%); type: functional; procedure, shortened: as §4
[22] = system: RKO; test: Induction of apoptosis in human RKO cells assessed as early apoptotic cells at 50 uM after 24 hrs by Annexin V/propidium iodide staining based flow cytometry (reference value: 9.62%); type: functional
[23] = system: RKO; test: Cell cycle arrest in human RKO cells assessed as accumulation at G2/M phase at 25 uM after 24 hrs propidium iodide staining based flow cytometry (reference value: 23.3%); type: functional; procedure, shortened: as §4
[24] = system: RKO; test: Cell cycle arrest in human RKO cells assessed as accumulation at sub-G1 phase at 50 uM after 24 hrs propidium iodide staining based flow cytometry (reference value: 17.6%); type: functional
[25] = system: RKO; test: Cell cycle arrest in human RKO cells assessed as accumulation at S phase at 25 uM after 24 hrs in presence of oxaliplatin propidium iodide staining based flow cytometry (reference value: 4.5%); type: functional
[26] = target: T1, [Pyruvate dehydrogenase (acetyl-transferring)] kinase isozyme 4, mitochondrial; test: Inhibition of PDK4 (unknown origin) at 10 uM relative to control

With `Cl.O=C1c2ccccc2C(=O)c2c1cccc2-c1cnn(C2CCNCC2)c1` the fold change (FC) [1] was 0.04, the fold change (FC) [2] was 0.18 and the half-life at 1 µM [3] was > 60 min. For the same compound, the Drug metabolism [4] was “Metabolite_Detected”, the pIC50 [5] was < 4.30 and the pIC50 [6] was 4.40. The pIC50 [7] was 4.44, the AUC(0-t) [8] was 7020 ng·h/mL and the clearance [9] was 11.4 mL/min/kg. For the same compound, the half-life [10] was 1300 min, the Activity [11] was “Active” and the Activity [12] was “Active”. The Activity [13] was “Active”, the inhibition [14] was “Active” and the Activity [15] was 2.9%. The Activity [16] was 12.1%, the Activity [17] was 29.1% and the Activity [18] was 14.9%. The Activity [19] was 11.2%, the Activity [20] was 5.3% and the Activity [21] was 12.7%. It also gave an Activity [22] of 41.4%, an Activity [23] of 21.6% and an Activity [24] of 91.1%. It also gave an Activity [25] of 5.2% and an inhibition [26] of 50.1%.
